Data reported in ChEMBL document CHEMBL1123180, “Improved glucose tolerance in rats treated with oxazolidinediones” (1986).
Calls of active or inactive are those of the source. The rule behind the calls is not given here.

System: Rattus norvegicus
Assay: Compound was tested for the ability to lower blood sugar level at the dose of 0.63 mg/kg in fasted rats, by using glucose tolerance test(GTT)
Type: functional
Conditions: not given
Outline: (§1)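 Male albino rats, groups of five or six, fasted 18–24 h. Glucose 1 g/kg given ip; test drug (0.1 to 100 mg/kg) or water (controls) given orally. Tail-vein blood sampled over 0–3 h; glucose (mg/100 mL) measured by Autoanalyser ferricyanide method. Value is percent lowering of blood glucose vs controls at 0.5 h; a lowering of ≥9% is needed for P = 0.05.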

Compound	Blood sugar lowering [%]
COc1cccc(Cl)c1C1OC(=O)NC1=O (configuration not stated)	11

System: Rattus norvegicus
Assay: Ability to lower blood sugar level at the dose of 2.5 mg/kg in fasted rats, by using glucose tolerance test(GTT)
Type: functional
Conditions: not given
Outline: as §1

Compound	Blood sugar lowering [%]
COc1ccc(F)cc1C1OC(=O)NC1=O (configuration not stated)	15
C=CCOc1cccc(Cl)c1C1OC(=O)NC1=O (configuration not stated)	17

Same assay, conditions: 2.5 mg/kg

Compound	Blood sugar lowering [%]
COc1ccc(Cl)cc1C1OC(=O)NC1=O (single isomer, unassigned; (-))	26
COc1ccc(Cl)cc1C1OC(=O)NC1=O (single isomer, unassigned; (+))	12

System: Rattus norvegicus
Assay: Ability to lower blood sugar level at the dose of 100 mg/kg in fasted rats, by using glucose tolerance test(GTT)
Type: functional
Conditions: not given
Outline: as §1

Compound	Blood sugar lowering [%]
O=C1NC(=O)C(c2cccc(Oc3ccccc3)c2)O1 (configuration not stated)	12
O=C1NC(=O)C(c2ccc3c(c2)OCO3)O1 (configuration not stated)	18
COc1ccc(C2OC(=O)NC2=O)cc1 (configuration not stated)	19
O=C1NC(=O)C(c2cccc(Cl)c2)O1 (configuration not stated)	26
O=C1NC(=O)C(c2ccc(OCc3ccccc3)cc2)O1 (configuration not stated)	20
Cc1ccc(C2OC(=O)NC2=O)cc1 (configuration not stated)	10
O=C1NC(=O)C(c2ccccc2OCc2ccccc2)O1 (configuration not stated)	11
O=C1NC(=O)C(c2ccc(F)cc2)O1 (configuration not stated)	21
CCOc1ccc(C2OC(=O)NC2=O)cc1 (configuration not stated)	18
COc1ncccc1C(=O)NCCc1ccc(C2OC(=O)NC2=O)cc1 (configuration not stated)	26

System: Rattus norvegicus
Assay: Ability to lower blood sugar level at the dose of 100 mg/kg in fasted rats, by using glucose tolerance test(GTT); NA=Inactive
Type: functional, organism-based
Set-up: dose 100 mg/kg
Conditions: not given
Outline: as §1

Compound	Blood sugar lowering
CCC1(c2ccccc2)OC(=O)NC1=O (configuration not stated)	inactive
CN1C(=O)OC(c2ccccc2)C1=O (configuration not stated)	inactive
Nc1ccc(C2OC(=O)NC2=O)cc1 (configuration not stated)	inactive
O=C1NC(=O)C(c2ccccc2)N1 (configuration not stated)	inactive
CNC(=O)Nc1ccccc1C1OC(=O)NC1=O (configuration not stated)	inactive

System: Rattus norvegicus
Assay: Compound was tested for the ability to lower blood sugar level at the dose of 100 mg/kg in fasted rats, by using glucose tolerance test(GTT)
Type: functional
Conditions: not given
Outline: as §1

Compound	Blood sugar lowering [%]
O=C1NC(=S)OC1c1ccccc1 (configuration not stated)	17

System: Rattus norvegicus
Assay: Compound was tested for the ability to lower blood sugar level at the dose of 100 mg/kg in fasted rats, by using glucose tolerance test(GTT); NA=Inactive
Type: functional, organism-based
Set-up: dose 100 mg/kg
Conditions: not given
Outline: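 Male albino rats (groups of five or six) fasted 18–24 h, given glucose 1 g/kg ip plus oral drug (range 0.1–100 mg/kg) or water for controls. Tail-vein blood glucose sampled over 0–3 h, read by ferricyanide autoanalyser method. Value is percent blood glucose lowering vs controls at 0.5 h; ≥9% lowering needed for significance at P = 0.05.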

Compound	Blood sugar lowering
NC1=NC(=O)C(c2ccccc2)O1 (configuration not stated)	inactive

System: Rattus norvegicus
Assay: Compound was tested for the ability to lower blood sugar level at the dose of 50 mg/kg in fasted rats, by using glucose tolerance test(GTT)
Type: functional
Conditions: not given
Outline: as §1

Compound	Blood sugar lowering [%]
COc1cccc(C2OC(=O)NC2=O)c1OC (configuration not stated)	12
O=C1NC(=O)C(c2ccc(Cl)cc2)O1 (configuration not stated)	12

System: Rattus norvegicus
Assay: Ability to lower blood sugar level at the dose of 25 mg/kg in fasted rats, by using glucose tolerance test(GTT)
Type: functional
Conditions: not given
Outline: as §1

Compound	Blood sugar lowering [%]
CCSc1cccc(F)c1C1OC(=O)NC1=O (configuration not stated)	17
Cc1ccc(F)cc1C1OC(=O)NC1=O (configuration not stated)	19
COc1ccc(C2OC(=O)NC2=O)c(OC)c1 (configuration not stated)	10
CCc1ccc(OC)c(C2OC(=O)NC2=O)c1 (configuration not stated)	10
Cl.Nc1ccccc1C1OC(=O)NC1=O (configuration not stated)	15
CSc1cccc(F)c1C1OC(=O)NC1=O (configuration not stated)	18
CC(C)Oc1cccc(F)c1C1OC(=O)NC1=O (configuration not stated)	15
COc1ccc(C#N)cc1C1OC(=O)NC1=O (configuration not stated)	19
CSc1cccc(Cl)c1C1OC(=O)NC1=O (configuration not stated)	21
O=C1NC(=O)C(c2ccccc2[N+](=O)[O-])O1 (configuration not stated)	11
O=C1NC(=O)C(Cc2ccccc2)O1 (configuration not stated)	9
O=C1NC(=O)C(c2c(F)cccc2F)O1 (configuration not stated)	25
O=C1NC(=O)C(c2c(Cl)cccc2Cl)O1 (configuration not stated)	21

System: Rattus norvegicus
Assay: Ability to lower blood sugar level at the dose of 5 mg/kg in fasted rats, by using glucose tolerance test(GTT)
Type: functional
Conditions: not given
Outline: as §1

Compound	Blood sugar lowering [%]
CCOc1cccc(F)c1C1OC(=O)NC1=O (configuration not stated)	9
CCOc1ccc(F)cc1C1OC(=O)NC1=O (configuration not stated)	9
COc1ccccc1C1OC(=O)NC1=O (configuration not stated)	14
CC(=O)Nc1ccccc1C1OC(=O)NC1=O (configuration not stated)	14
CCOc1ccc(Cl)cc1C1OC(=O)NC1=O (configuration not stated)	11
CCOc1ccccc1C1OC(=O)NC1=O (configuration not stated)	15
COc1ccc(Br)cc1C1OC(=O)NC1=O (configuration not stated)	22
O=C1NC(=O)C(c2ccccc2F)O1 (configuration not stated)	10

System: Rattus norvegicus
Assay: Compound was tested for the ability to lower blood sugar level at the dose of 10 mg/kg in fasted rats, by using glucose tolerance test(GTT); NA=Inactive
Type: functional, organism-based
Set-up: dose 10 mg/kg
Conditions: not given
Outline: as §1

Compound	Blood sugar lowering
COc1ccc(S(N)(=O)=O)cc1C1OC(=O)NC1=O (configuration not stated)	inactive
C/C=C/Oc1cccc(Cl)c1C1OC(=O)NC1=O (configuration not stated)	inactive
